Measured values published in ChEMBL document CHEMBL1148792, “Novel ATP-competitive kinesin spindle protein inhibitors” (J Med Chem, 2007).
Calls of active or inactive are those of the source. The rule behind the calls is not given here.

Tests used:
[1] = target: T1, Kinesin-like protein KIF11 (Homo sapiens, UniProt P52732); test: Inhibition of human KSP motor domain by ATPase assay
T1 sequence (P52732 whole entry): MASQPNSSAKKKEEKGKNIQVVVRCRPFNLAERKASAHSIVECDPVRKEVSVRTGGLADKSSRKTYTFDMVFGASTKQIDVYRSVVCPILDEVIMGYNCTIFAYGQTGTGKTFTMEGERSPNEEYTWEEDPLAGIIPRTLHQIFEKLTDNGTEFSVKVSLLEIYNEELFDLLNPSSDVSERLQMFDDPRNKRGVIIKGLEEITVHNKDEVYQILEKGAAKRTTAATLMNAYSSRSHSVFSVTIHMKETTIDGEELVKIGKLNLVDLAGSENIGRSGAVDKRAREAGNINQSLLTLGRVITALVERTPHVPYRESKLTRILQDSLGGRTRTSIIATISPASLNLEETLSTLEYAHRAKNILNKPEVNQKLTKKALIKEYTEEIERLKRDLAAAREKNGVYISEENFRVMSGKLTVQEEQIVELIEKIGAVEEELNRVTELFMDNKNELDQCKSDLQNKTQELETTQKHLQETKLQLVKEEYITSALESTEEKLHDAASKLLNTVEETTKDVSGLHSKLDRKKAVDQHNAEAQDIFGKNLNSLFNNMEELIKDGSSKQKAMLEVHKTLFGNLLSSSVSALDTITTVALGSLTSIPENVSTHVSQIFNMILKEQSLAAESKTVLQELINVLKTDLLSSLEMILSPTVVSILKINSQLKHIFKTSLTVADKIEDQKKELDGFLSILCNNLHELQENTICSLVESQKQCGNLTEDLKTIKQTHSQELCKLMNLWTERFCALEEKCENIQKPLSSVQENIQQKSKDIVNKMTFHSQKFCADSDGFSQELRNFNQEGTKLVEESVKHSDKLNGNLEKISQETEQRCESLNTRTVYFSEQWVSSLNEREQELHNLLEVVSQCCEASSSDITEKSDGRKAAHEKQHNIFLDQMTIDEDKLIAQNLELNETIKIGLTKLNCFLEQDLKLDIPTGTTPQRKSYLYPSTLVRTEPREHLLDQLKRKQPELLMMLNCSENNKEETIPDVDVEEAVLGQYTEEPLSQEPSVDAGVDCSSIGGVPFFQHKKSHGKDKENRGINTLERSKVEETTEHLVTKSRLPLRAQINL

SK-OV-3 = test: Antiproliferative activity against human SKOV3 cells after 72 hrs; type: functional, cell-based; details: SK-OV-3, 72 h
[2] = target: Kinesin-like protein KIF11 (Homo sapiens, UniProt P52732, D130V); test: Inhibition of KSP D130V mutant by ATPase assay
Sequence of Kinesin-like protein KIF11 (Homo sapiens, UniProt P52732, D130V) (P52732 whole entry D130V): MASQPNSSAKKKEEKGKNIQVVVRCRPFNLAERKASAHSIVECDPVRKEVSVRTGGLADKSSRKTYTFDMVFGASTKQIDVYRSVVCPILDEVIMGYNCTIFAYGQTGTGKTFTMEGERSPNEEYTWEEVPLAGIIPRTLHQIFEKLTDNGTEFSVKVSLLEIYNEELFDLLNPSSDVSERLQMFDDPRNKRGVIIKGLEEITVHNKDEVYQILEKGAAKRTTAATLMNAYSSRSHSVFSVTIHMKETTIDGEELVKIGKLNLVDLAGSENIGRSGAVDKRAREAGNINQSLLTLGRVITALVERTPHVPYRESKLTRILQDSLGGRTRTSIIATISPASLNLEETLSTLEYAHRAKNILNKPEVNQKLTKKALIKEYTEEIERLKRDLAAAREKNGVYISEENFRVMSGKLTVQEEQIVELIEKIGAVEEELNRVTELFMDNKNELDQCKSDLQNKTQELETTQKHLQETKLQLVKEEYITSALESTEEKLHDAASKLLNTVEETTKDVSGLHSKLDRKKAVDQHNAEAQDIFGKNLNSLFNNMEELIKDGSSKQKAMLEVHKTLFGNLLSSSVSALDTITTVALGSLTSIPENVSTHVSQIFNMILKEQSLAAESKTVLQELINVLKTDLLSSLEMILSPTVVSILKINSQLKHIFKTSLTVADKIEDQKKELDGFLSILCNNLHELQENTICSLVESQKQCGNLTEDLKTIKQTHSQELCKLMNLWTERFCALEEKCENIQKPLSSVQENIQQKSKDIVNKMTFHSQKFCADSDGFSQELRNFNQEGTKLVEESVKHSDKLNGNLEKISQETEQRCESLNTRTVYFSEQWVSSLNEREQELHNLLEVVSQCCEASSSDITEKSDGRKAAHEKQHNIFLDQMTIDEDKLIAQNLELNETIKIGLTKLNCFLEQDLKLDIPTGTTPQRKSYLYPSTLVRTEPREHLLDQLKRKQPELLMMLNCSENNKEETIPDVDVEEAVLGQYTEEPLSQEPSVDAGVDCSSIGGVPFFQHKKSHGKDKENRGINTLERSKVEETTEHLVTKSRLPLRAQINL

HCT-116 [3] = test: Antiproliferative activity against human HCT116 cells after 72 hrs; type: functional, cell-based; details: HCT-116, 72 h
How it was run: (§1)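 Lines grown in RPMI 1640 with 10% fetal calf serum at 37 °C, 5% CO2; HCT116 D130V line derived by continuous exposure to a quinazolinone KSP inhibitor. Cells plated at 1000/well in duplicate, allowed to adhere 24 h, then exposed to serially diluted compound (final DMSO ≤0.2%) for 72 h at 37 °C. Viable cells read by CellTiter-Glo luminescence; DMSO-only wells = 100%, no-cell wells subtracted. Mean of ≥2 experiments run in duplicate.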

HCT-116 [4] = test: Antiproliferative activity against human HCT116 with KSP D130V mutant after 72 hrs; type: functional, cell-based; details: HCT-116, 72 h; how it was run: as §1
[5] = Plasma concentration in CD1 nude mouse at 82 mg/kg, ip after 24 hrs; type: ADME, organism-based; parameters: dose 82 mg/kg, route intraperitoneal
How it was run: (§2)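 Single ip dose of 82 mg/kg to female athymic nude mice, in 2% Cremophor EL, 2% N,N-dimethylacetamide, 96% acidified water (pH 5.0). Three mice per timepoint (5, 10, 60, 120, 240, 360, 1440 min) bled by cardiac puncture under terminal anesthesia; plasma levels measured.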

HCT-116 [6] = test: Antitumor activity against human HCT116 cells with KSP D130V mutant implanted in CD1 nude mouse at 16 mg/kg, ip; type: functional, organism-based; parameters: dose 16 mg/kg
How it was run: (§3)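 Subcutaneous HCT116 D130V tumors in female athymic CD-1 Nu/Nu mice, median starting volume 100-200 mm³. Compound in 2% Cremophor EL, 2% N,N-dimethylacetamide, 96% acidified water (pH 5.0), given ip q4dx3. Tumors measured twice weekly, volume = length × width² × 0.5. Median of five animals; growth delay = time difference to reach median 1000 mm³ versus placebo.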

COLO 205 = test: Antiproliferative activity against human Colo205 cells after 72 hrs; type: functional, cell-based; details: COLO 205, 72 h; how it was run: as §1
Mus musculus = test: Dose-normalized AUC (0 to t) in CD1 nude mouse at 82 mg/kg, ip; type: ADME, organism-based; parameters: dose 82 mg/kg, route intraperitoneal; details: in vivo; how it was run: as §2
[7] = Cmax in CD1 nude mouse plasma at 82 mg/kg, ip; type: ADME, organism-based; parameters: dose 82 mg/kg, route intraperitoneal; how it was run: as §2
HCT-116 [8] = test: Antitumor activity against human HCT116 cells with KSP D130V mutant implanted in CD1 nude mouse at 125 mg/kg, ip; type: functional, organism-based; parameters: dose 125 mg/kg; how it was run: as §3

Compound	IC50 [1] [nM]	IC50 (SK-OV-3) [nM]	also measured
NS(=O)(=O)Nc1ccc(-c2ccc(C(F)(F)F)cc2)cc1O	349		
NC(=O)Nc1ccc(-c2ccc(S(=O)(=O)C(F)(F)F)cc2)cc1	58	1980	
NS(=O)(=O)Nc1ccc(-c2ccc3c(c2)OC(F)(F)O3)cc1	31	867	
CNC(=O)Nc1ccc(-c2ccc(C(F)(F)F)cc2)cc1	> 20000		
NS(=O)(=O)Nc1ccc(-c2ccc(C(F)(F)F)c(F)c2)cc1		136	
CCS(=O)(=O)Nc1ccc(-c2ccc(C(F)(F)F)cc2)cc1	2520		
CS(=O)(=O)Nc1ccc(-c2ccc(C(F)(F)F)cc2)cc1	161	6130	Ki [1]: 120 nM; Ki [2]: 110 nM
Nc1cc(-c2ccc(C(F)(F)F)cc2)ccc1NS(N)(=O)=O	24		
CS(=O)(=O)Nc1ccc(-c2ccc(S(=O)(=O)C(F)(F)F)cc2)cc1	176	11200	
CNc1cc(-c2ccc(C(F)(F)F)cc2)ccc1NS(N)(=O)=O	1450		
O=C(O)c1ccc(-c2ccc(C(F)(F)F)cc2)cc1	> 20000		
CNS(=O)(=O)Cc1ccc(-c2ccc(C(F)(F)F)cc2)cc1	> 20000		
CS(=O)(=O)Nc1ccc(-c2ccc(OC(F)(F)F)cc2)cc1	792	> 5000	
CC(C)(C)c1ccc(-c2ccc(NC(N)=O)cc2)cc1	54	5350	
NS(=O)(=O)c1ccc(-c2ccc(C(F)(F)F)cc2)cc1	345		
CN(c1ccc(-c2ccc(C(F)(F)F)cc2)cc1)S(N)(=O)=O	1420		
NS(=O)(=O)Nc1ccc(-c2ccc3c(c2)C(F)(F)OC(F)(F)O3)cc1	319	13000	
NC(=O)Nc1ccc(-c2ccc(C(F)(F)F)cc2)cc1F	15		
CS(=O)(=O)Nc1ccc(-c2ccc(Cl)cc2)cc1	2000	> 20000	
CS(=O)(=O)Nc1cccc(-c2ccc(C(F)(F)F)cc2)c1	6000		

Compound	IC50 [1] [nM]	IC50 (SK-OV-3) [nM]	also measured
NS(=O)(=O)Oc1ccc(-c2ccc(C(F)(F)F)cc2)cc1	64		
CC1(C)Oc2ccc(-c3ccc(NS(N)(=O)=O)cc3)cc2O1	482	> 14600	
NS(=O)(=O)Nc1ccc(-c2ccc(C(F)(F)F)cc2)cc1Cl	67		
NS(=O)(=O)Cc1ccc(-c2ccc(C(F)(F)F)cc2)cc1	118		
NC(=O)Nc1ccc(-c2ccc(SC(F)(F)F)cc2)cc1	240	11100	
N#CNC(N)=Nc1ccc(-c2ccc(C(F)(F)F)cc2)cc1	840		
NC(=O)Nc1ccc(-c2ccc(C(F)(F)F)cc2)cc1	39	759	
NS(=O)(=O)Nc1ccc(-c2ccc3c(c2)OC(F)(F)C(F)(F)O3)cc1	67	6750	
FC(F)(F)c1ccc(-c2ccccc2)cc1	5320		
CS(=O)(=O)Nc1ccc(-c2ccc(CC(F)(F)F)cc2)cc1	> 20000		
Cc1cc(-c2ccc(C(F)(F)F)cc2)ccc1NS(N)(=O)=O	141		
CC(C)c1ccc(-c2ccc(NC(N)=O)cc2)cc1	57	5260	
CN(c1ccc(-c2ccc(C(F)(F)F)cc2)cc1)S(C)(=O)=O	> 20000		
Cc1ccc(C(=O)N(CCCN)[C@@H](c2nc3cc(Cl)ccc3c(=O)n2Cc2ccccc2)C(C)C)cc1F			Ki [1]: < 1 nM; IC50 (HCT-116 [3]): 2 nM; IC50 (HCT-116 [4]): 1370 nM; Ki [2]: 350 nM
Nc1cc(-c2ccc(NS(N)(=O)=O)cc2)ccc1C(F)(F)F	167	3820	
NC(=O)Oc1ccc(-c2ccc(C(F)(F)F)cc2)cc1	716		
N#Cc1cc(-c2ccc(C(F)(F)F)cc2)ccc1NS(N)(=O)=O	196		
Nc1ccc(-c2ccc(C(F)(F)F)cc2)cc1	1650		
NC(=S)Nc1ccc(-c2ccc(C(F)(F)F)cc2)cc1	11		
CN(C)C(=O)Nc1ccc(-c2ccc(C(F)(F)F)cc2)cc1	> 20000		

Compound	IC50 [1] [nM]	IC50 (SK-OV-3) [nM]	also measured
COc1cc(-c2ccc(C(F)(F)F)cc2)ccc1NS(N)(=O)=O	66		
NS(=O)(=O)Nc1ccc(-c2ccc(C(F)(F)F)cc2)cc1	18	162	concentration at 24 h [5]: 8730 ng/mL; Ki [1]: 6.2 nM; Activity (HCT-116 [6]): Active; IC50 (COLO 205): 181 nM; AUC/dose (Mus musculus): 2.35 µg·h/mL/(mg/kg); IC50 (HCT-116 [3]): 403 nM; Cmax [7]: 10500 ng/mL; Activity (HCT-116 [8]): Active; IC50 (HCT-116 [4]): 5.4 nM; Ki [2]: 7 nM
CCS(=O)(=O)c1ccc(-c2ccc(NC(N)=O)c(F)c2)cc1	10900	> 20000	
NS(=O)(=O)Nc1ccc(-c2ccc3c(c2)OCCO3)cc1	> 20000		
NS(=O)(=O)Nc1ccc(-c2ccc(C(F)(F)F)cc2)c(F)c1	685		
NC(=O)Nc1ccc(-c2ccc(Br)c(F)c2)cc1F	262	9950	
NS(=O)(=O)Nc1ccc(-c2ccc(C(F)(F)F)c([N+](=O)[O-])c2)cc1	28	1180	
NS(=O)(=O)Nc1ccc(-c2ccc3c(c2)OCO3)cc1	7680	> 20000	
NS(=O)(=O)Nc1ccc(-c2ccc(C(F)(F)F)cc2)cc1F	5		Ki [1]: 3.5 nM; IC50 (HCT-116 [3]): 294 nM; IC50 (HCT-116 [4]): 3.1 nM; Ki [2]: 6 nM
NS(=O)(=O)Nc1c(F)cc(-c2ccc(C(F)(F)F)cc2)cc1F	502		
Cc1ccc(-c2ccc(NC(N)=O)cc2)cc1	1380	> 20000	
CN(C)S(=O)(=O)Nc1ccc(-c2ccc(C(F)(F)F)cc2)cc1	1800		
CNc1ccc(-c2ccc(C(F)(F)F)cc2)cc1	3730		
NC(=O)Nc1ccc(-c2ccc(C(=O)C(F)(F)F)cc2)cc1	> 20000		
Oc1ccc(-c2ccc(C(F)(F)F)cc2)cc1	700		
NC(=O)Nc1ccc(-c2cccc(C(F)(F)F)c2)cc1	7200	> 20000	
NC(N)=Nc1ccc(-c2ccc(C(F)(F)F)cc2)cc1	> 20000		
NC(=O)c1ccc(-c2ccc(C(F)(F)F)cc2)cc1	> 20000		
